TAG inh: reduces triacylglycerol accumulation in H9c2 cells; hit rate 0.66% among 230,000; AID 651582; inhibition, % at 12.5 µM; Nile Red lipid (TAG) fluorescence; cells loaded with 200 µM oleic acid;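 active means pattern-corrected inhibition of lipid staining of at least 50% with the nuclear-stain viability signal not falling by more than 50%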
T cruzi inh: blocks replication of Trypanosoma cruzi. T. cruzi beta-gal in NIH3T3, luminescence, 90 h. AID 1885. hit rate 1.4% among 300,000. inhibition, % (no concentration beside the values);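 active means mean inhibition across valid replicates above about 55%, limit read from the data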;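 further: signal also drops with host cell toxicity which is not excluded here; higher percent means less beta-gal luminescence so fewer parasites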
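System: NIH/3T3 fibroblasts plus reporter T. cruzi. Medium: DMEM plus 2% FBS. Probe or stimulus: 5000 reporter trypomastigotes per well. Compound: single 50 nL compound addition per well in DMSO. Incubation: co-culture of at least 90 h after 3 h attachment. Detection: GalScreen β-gal luminescence, detergent lysis, 60 min. Evaluation: parasite load inhibition, %.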
Rev-erbA mod: Rev-erb alpha (human) modulation; hit rate 0.79% among 370,000; activity, % at 10 µM; Rev-erbα–FITC-DNA binding, fluorescence polarization, 90 min;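 active means activity above about 14%, limit read from the data; passing the limit was not always enough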
Target sequence (P20393 whole entry, looked up): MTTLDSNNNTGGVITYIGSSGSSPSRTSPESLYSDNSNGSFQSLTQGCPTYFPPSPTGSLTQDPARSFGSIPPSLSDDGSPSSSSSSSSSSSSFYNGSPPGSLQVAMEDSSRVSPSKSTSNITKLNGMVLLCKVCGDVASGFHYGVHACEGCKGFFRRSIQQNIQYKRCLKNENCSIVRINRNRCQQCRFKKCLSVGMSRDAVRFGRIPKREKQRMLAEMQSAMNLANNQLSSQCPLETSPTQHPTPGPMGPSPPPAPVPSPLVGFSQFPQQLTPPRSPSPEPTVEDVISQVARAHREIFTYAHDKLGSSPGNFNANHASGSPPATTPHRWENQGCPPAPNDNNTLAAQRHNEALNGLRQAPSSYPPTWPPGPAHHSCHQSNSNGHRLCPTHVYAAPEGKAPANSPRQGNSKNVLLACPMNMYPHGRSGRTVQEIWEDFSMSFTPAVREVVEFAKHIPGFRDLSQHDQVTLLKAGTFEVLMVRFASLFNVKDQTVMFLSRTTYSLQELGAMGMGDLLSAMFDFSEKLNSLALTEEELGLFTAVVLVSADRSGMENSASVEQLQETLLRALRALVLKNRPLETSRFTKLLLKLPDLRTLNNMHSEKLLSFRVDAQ
PG9 Ab binder: PG9 antibody binding by small molecule | hit rate 0.43% among 360,000 | AID 624416 | TR-FRET gp120-PG9 antibody binding | inhibition, % at 6.7 µM; in the data active means inhibition above about 8.5%
iPSC survival up: hiPSC single-cell survival enhancement; ATPlite luminescence; 100% = ROCK inhibitor wells, 0% = DMSO; survival enhancement, % at 20 µM; hit rate 0.044% among 360,000; AID 602274; in the data active means survival enhancement above about 18%;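 further: cells exposed to compounds for 16 hours before the ATP read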
MIN6 prolif: induces beta-cell replication in MIN6 cells; proliferation, % at 10 µM; hit rate 0.29% among 330,000; MIN6 cells proliferation, ATPlite luminescence, 48 h; cells starved in 0.2% serum; 100% = growth in 10% serum;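 active means compounds whose signal lies at least 3.5 SD above the mean of all wells on their plate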
Rev-erbA confirm: Rev-erb alpha (human) modulation, hit confirmation. Rev-erb alpha FITC-DNA binding, fluorescence polarization, 90 min. shares compounds with Rev-erbA mod. hit rate 61% among 3,000. AID 1259319. activation, % at 25 µM;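 active means activation at or above a set limit, or at least 3 SD above the negative control mean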
RORg DNA counter: counter-screen for Rev-erb alpha modulators: RORgamma DNA binding; shares compounds with Rev-erbA mod; purified RORgamma protein-FITC-DNA binding, fluorescence polarization; IC50, µM; hit rate 8% among 910;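 active means Compounds whose fitted half-maximal concentration for disrupting protein-DNA binding is below 10 micromolar; the record names Rev-erb in its text, so the target is in doubt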
Each line names hits and unclear results; the compound was inactive in the other large screens (follow-up assays come after a bar, where shown). The list is not random: actives were taken first. Their share in the collection is about 2.9%.

O=C(O)C1=C(C(=O)N2CCN(C(=O)c3ccco3)CC2)CCCC1	none (no result: TAG inh)
CCC(C)Sc1ccc([C@@H]2[C@H]3C(=O)N(CC)C(=O)[C@H]3[C@]3(C(=O)OC)CCCCN23)cc1 (stereo partly specified)	Rev-erbA mod 16 (no result: T cruzi inh) | Rev-erbA confirm inactive
CCOc1cccc2cc(C(N)=O)c(=NCc3ccccc3)oc12	Rev-erbA mod 48 (no result: TAG inh) | Rev-erbA confirm 17
Cc1ccc(Cn2ncc(Cl)c(Cl)c2=O)cc1	none (no result: TAG inh)
O=C(COc1ccccc1[N+](=O)[O-])Nc1ccc(NC(=O)c2cc3ccccc3o2)cc1	none
CCOC(=O)c1sc(=NC(=O)c2cccs2)n(C)c1C	Rev-erbA mod 31 | Rev-erbA confirm inactive
O=c1c2cc3c(cc2[nH]c(=S)n1C1CCN(Cc2ccccc2)CC1)OCO3	Rev-erbA mod 15 | Rev-erbA confirm inactive
C=CCSc1nnc(NC(=O)c2ccc(S(=O)(=O)NCC3CCCO3)cc2)s1 (stereo unspecified)	none (no result: TAG inh)
COc1ccc2c(c1)c(=O)c(C(=O)c1ccc(F)cc1)cn2CC(=O)Nc1ccc(F)cc1	Rev-erbA mod 33 | Rev-erbA confirm 26
CCN(CC)c1ccc(N=Cc2c(C)[nH]c3ccccc23)cc1	none
COc1ccc2[nH]c(C(=O)Nc3ccc(C)c(F)c3)cc2c1	Rev-erbA mod 49 | Rev-erbA confirm 44 | RORg DNA counter 1.5
CCOC(=O)c1c(NC(=O)c2cc3n(n2)C(C(F)(F)F)CC(c2ccccc2)N3)sc(C)c1C (stereo unspecified)	Rev-erbA mod 36 (no result: TAG inh) | Rev-erbA confirm inactive
COc1cc(/C=N/NC(=O)c2c(C)nc3ccc(Cl)cn23)cc(OC)c1OC	Rev-erbA mod 50 | Rev-erbA confirm 47 | RORg DNA counter inactive
O=C1CCCN1CCCNc1nc2c(S(=O)(=O)c3ccc(Br)cc3)nnn2c2ccccc12	Rev-erbA mod 31 (no result: TAG inh) | Rev-erbA confirm inactive
CC(=O)c1ccc(S(=O)(=O)Nc2ccc(-n3cnnn3)cc2)cc1	none (no result: T cruzi inh)
O=S(=O)(CCCc1ccccc1)c1ncn[nH]1	none (no result: TAG inh, T cruzi inh)
COc1cccc(-c2cnc(C(O)c3cc(C)cc(C)c3)[nH]2)c1 (stereo unspecified)	none (no result: T cruzi inh, MIN6 prolif)
CC(C)(C)N(Cc1ccccc1)C(=O)COC(=O)c1ccc([N+](=O)[O-])o1	none (no result: T cruzi inh)
Cc1nn(Cc2ccc(C(=O)N3CCOCC3)o2)c(C)c1Br	none
CCOC(=O)C1CCCN(C2=NC(=O)/C(=C/c3ccc(N(C)C)cc3)S2)C1 (stereo unspecified)	Rev-erbA mod 27 (no result: TAG inh) | Rev-erbA confirm inactive
COc1cccc(N2CCN(c3ccc4nnc(CCC(=O)Nc5ccc(F)cc5)n4n3)CC2)c1	none (no result: TAG inh)
N#CCSc1nc(-c2ccccc2)c2cc(Cl)ccc2n1	Rev-erbA mod 21 (no result: TAG inh) | Rev-erbA confirm inactive
COc1ccc(NC(=O)CSc2nc(-c3ccc(C)cc3)cc(C(F)(F)F)c2C#N)cc1	Rev-erbA mod 24.3 | Rev-erbA confirm 40.5 | RORg DNA counter 1.49
CC(=O)c1sc(NC(=O)COc2ccc(Cl)cc2Cl)nc1C	Rev-erbA mod 31 (no result: T cruzi inh) | Rev-erbA confirm inactive
Cc1[nH]c2ccccc2c1SCc1nnc(SCc2ccccc2)n1C	none
CCOC(=O)c1c(NC(C)=O)sc2c1CCN(Cc1ccccc1)C2	none
O=C(Nc1ccccn1)c1sc2cccc(F)c2c1Cl	Rev-erbA mod 25.4 (no result: T cruzi inh) | Rev-erbA confirm inactive
Cc1ccc(-c2noc(-c3cc4ccccc4oc3=O)n2)cc1	Rev-erbA mod 33 (no result: TAG inh) | Rev-erbA confirm 18
Cn1c(SCC(=O)NCCN2CCCCC2)nc2cccnc21	none (no result: TAG inh, T cruzi inh, PG9 Ab binder, iPSC survival up, MIN6 prolif)
O=C(Nc1nnc(-c2ccc(F)cc2)s1)C1CCN(S(=O)(=O)c2ccc(Cl)cc2)CC1	Rev-erbA mod 121 (no result: TAG inh) | Rev-erbA confirm inactive
COc1ccc(C(=O)Nc2ccc3c(c2)C(=O)N(C)[C@H]2CC[C@H](CC(=O)NCC4CC4)O[C@@H]2CO3)cc1	Rev-erbA mod 29.8 (no result: TAG inh, T cruzi inh, PG9 Ab binder, iPSC survival up, MIN6 prolif) | Rev-erbA confirm 17.7
CCCCc1nc2sc3c(=O)[nH]cnc3c2c2c1CCCC2	none
CCCCC(=O)Nc1cccc(NC(=S)NC(=O)COc2ccccc2Cl)c1	none
COc1ccc2oc(C)c(C(=O)c3ccc([N+](=O)[O-])cc3)c2c1	none (no result: TAG inh)
Cn1c(SCC(=O)Nc2cccc(F)c2)nnc1-c1cc2ccccc2o1	Rev-erbA mod 75 | Rev-erbA confirm 102 | RORg DNA counter inactive
Cc1ccc(S(=O)(=O)Cn2nnnc2C(CC(C)C)N2CCN(c3ccccc3)CC2)cc1 (stereo unspecified)	none
N#Cc1cnn(-c2ccc([N+](=O)[O-])cc2[N+](=O)[O-])c1N	none (no result: T cruzi inh, MIN6 prolif)
N#CCCN(CCC#N)S(=O)(=O)c1ccc(C(=O)Nc2nc(-c3ccccc3)c(C(=O)c3ccccc3)s2)cc1	Rev-erbA mod 189.0 | Rev-erbA confirm 176.8 | RORg DNA counter 4.07
Cc1ccc(NC(=O)c2sc3ccccc3c2Cl)nc1	none (no result: TAG inh)
COc1ccc2cc(C(=O)Nc3ccc(S(N)(=O)=O)cc3)sc(=O)c2c1OC	Rev-erbA mod 26 | Rev-erbA confirm 37 | RORg DNA counter inactive
O=C(CN1C(=O)NC2(CCc3ccccc3C2)C1=O)NCC(F)(F)F (stereo unspecified)	none (no result: TAG inh)
CCN(CC)S(=O)(=O)c1ccc(C(=O)OCCN2C(=O)c3cccc4c(N5CCOCC5)ccc(c34)C2=O)cc1	Rev-erbA mod 278 (no result: TAG inh) | Rev-erbA confirm 217 | RORg DNA counter inactive
COc1ccc(Br)cc1S(=O)(=O)n1ccnc1	none (no result: TAG inh)
CN(Cc1ccccc1)C(=O)CCS(=O)(=O)c1ccc2c(c1)oc(=O)n2C	none (no result: TAG inh)
CCOC(=O)c1ccc(-n2cncn2)nc1	none
CN(C)c1ccc(/C=C(\C#N)C(=O)NCc2ccco2)cc1	none (no result: TAG inh, Rev-erbA mod, PG9 Ab binder, iPSC survival up)
CCc1c(C(=O)Nc2ccc(C)c(C)c2)[nH]c(C)c1C(C)=O	none (no result: TAG inh)
CN(C)c1ccc(C(C(=O)NCC2CCCO2)N(C(=O)c2snc(C(N)=O)c2N)c2ccccc2)cc1 (stereo unspecified)	Rev-erbA mod 38 (no result: TAG inh) | Rev-erbA confirm inactive
O=C1C(=O)N(c2cccc(Cl)c2)C(c2ccccc2[N+](=O)[O-])/C1=C(\O)c1ccccc1 (stereo unspecified)	none (no result: TAG inh, PG9 Ab binder)
CCOc1cc2[nH]c(=S)n(CCC(=O)NCc3ccco3)c(=O)c2cc1OCC	Rev-erbA mod 27 | Rev-erbA confirm inactive
NS(=O)(=O)c1ccc(CCNC(=O)COC(=O)CN2C(=O)C3CCCCC3C2=O)cc1 (stereo unspecified)	none
CCOC(=O)C1(Cc2ccccc2)CCCN(S(=O)(=O)N(C)C)C1 (stereo unspecified)	none
CCN(CC)C(=O)CSC1=C(C#N)C(c2cccs2)C=C(C)N1 (stereo unspecified)	Rev-erbA mod 56.2 | Rev-erbA confirm 41.8 | RORg DNA counter inactive
COc1cc2ccccc2cc1C(=O)Nc1ccc(Br)cn1	Rev-erbA mod 36 | Rev-erbA confirm 28
COc1ccc(C)cc1NC(=O)c1cnc2scc(C)n2c1=O	Rev-erbA mod 26.7 (no result: T cruzi inh, MIN6 prolif) | Rev-erbA confirm inactive
CCC(C(=O)NC1CCCC1)N(C(=O)Cn1nnc(-c2ccc(C)o2)n1)c1ccc(F)cc1 (stereo unspecified)	none (no result: TAG inh)
Cc1cccc(N2CCN(c3ccc4cc(S(=O)(=O)N5CCCCC5)ccc4n3)CC2C)c1 (stereo unspecified)	Rev-erbA mod 78 (no result: TAG inh) | Rev-erbA confirm 49 | RORg DNA counter inactive
Cc1c(C(=O)O)sc2c1c(=O)n(Cc1ccccc1)c(=O)n2C	none (no result: TAG inh)
C=CCNC(=O)Cc1c(OC)ccc2cc(Br)ccc12	none

Screening data: PubChem, several laboratories
